Test results: PMC3242808 (The Journal of neuroscience : the official journal of the …, 2011)
Several values for one entry are separate records, joined by “and”; a condition that tells them apart may be missing. Identical values can stand only once.

What was measured:
[1] = system: CD1 mice; assay: Capsaicin-induced spontaneous pain; type: in vivo, mouse; conditions: capsaicin 1 μg; for Capsaicin-induced pain: 10 μg intraplantar; for Capsaicin-induced nocifensive behaviors: 10 ng intraplantar
[2] = target: TRPA1 (Mus musculus, UniProt Q8BLA8); assay: Whole-cell patch clamp of AITC-induced TRPA1 currents in dissociated DRG neurons; type: cell-based; conditions: for Effect on TRPA1 currents: AITC (300 μM)-induced current; for IC50: read-out: TRPA1 IC50, TRPA1 current induced by AITC (300 μM), DRG neurons
[3] = system: CD1 mice; assay: AITC-induced spontaneous pain; type: in vivo, mouse; conditions: AITC 1 μg; for AITC-induced pain: 10 μg intraplantar; for AITC-induced nocifensive behaviors: 10 ng intraplantar
[4] = system: TRPA1; assay: AITC-induced sEPSC frequency increase in lamina II neurons of spinal cord slices; type: cell-based, mouse; conditions: AITC 300 μM
In short: (§1)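 Transverse L4–L5 spinal cord slices (400–600 μm) from CD1 mice aged 4–6 weeks, perfused with Krebs solution gassed with 95% O2/5% CO2 at 37°C. Whole-cell sEPSCs recorded from lamina IIo neurons held at −70 mV with K-gluconate internal solution at pH 7.4. Signals filtered at 2 kHz and digitized at 5 kHz. Frequency ratio taken against pretreatment baseline, with AITC at […]; n = 5–9 neurons.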

[5] = target: TRPV1 (Mus musculus, UniProt Q704Y3); type: cell-based; conditions: for IC50: read-out: TRPV1 IC50
[6] = system: C-fiber-evoked field potentials in the dorsal horn; assay: Spinal cord LTP of C-fiber-evoked field potentials in anesthetized mice; type: in vivo, mouse; conditions: 10 ng intrathecal, 2 h after LTP induction
In short: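 Mice under urethane (1.5 g/kg i.p.), laminectomy at T13–L1. Bipolar sciatic nerve stimulation; C-fiber field potentials recorded in ipsilateral L4–L5 dorsal horn at 100–300 μm depth. Test pulses (2× threshold, 0.5 ms) every 5 min for >40 min, then tetanus (5× threshold, 100 Hz, 1 s, four trains, 10 s apart). Test compound 10 ng i.t. via PE5 catheter 2 h post-induction; n = 5; two-way ANOVA.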

[7] = system: CD1 mice; assay: Formalin test; type: in vivo, mouse; conditions: 0.01 ng intrathecal
[8] = system: CD1 mice; assay: Rota-Rod test of motor function; type: in vivo, mouse; conditions: 10 ng i.t., naive animals
[9] = system: lamina II neurons of spinal cord slices; assay: sEPSCs in spinal cord slices from CFA-inflamed mice; type: cell-based, mouse; conditions: 1 ng/ml; slices from CFA-inflamed mice (one day)
In short: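 CD1 mice received CFA intraplantar (20 μl, 1 mg/ml) and were sliced 1 d later. Slices were compared with ones from noninflamed mice. L4–L5 transverse slices (400–600 μm) were perfused with Krebs solution at 37°C. Whole-cell recording from lamina IIo neurons held at −70 mV. sEPSC frequency and amplitude measured with test compound at 1 ng/ml; n = 5 neurons.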

[10] = system: TRPV1; type: cell-based, mouse; conditions: capsaicin 1 μM
[11] = system: lamina II neurons of spinal cord slices; assay: Patch clamp of basal sEPSCs in lamina II neurons of spinal cord slices; type: cell-based, mouse; conditions: RvD2 alone, 1 ng/ml
In short: as §1

[12] = system: CD1 mice; assay: Carrageenan-induced inflammatory pain; type: in vivo, mouse; conditions: 10 ng intraplantar
[13] = system: CD1 mice; assay: CFA-induced persistent inflammatory pain; type: in vivo, mouse; conditions: 10 ng intrathecal, 3 days after CFA
[14] = TRPV1 current induced by capsaicin (100 nM), DRG neurons
[15] = GDPβS 2.5 mM, 8 min, RvD2 1 ng/ml
[16] = PTX 0.5 μg/ml, 18 h, RvD2 1 ng/ml

Chain of TRPV1 (Mus musculus, UniProt Q704Y3) (Q704Y3 whole entry): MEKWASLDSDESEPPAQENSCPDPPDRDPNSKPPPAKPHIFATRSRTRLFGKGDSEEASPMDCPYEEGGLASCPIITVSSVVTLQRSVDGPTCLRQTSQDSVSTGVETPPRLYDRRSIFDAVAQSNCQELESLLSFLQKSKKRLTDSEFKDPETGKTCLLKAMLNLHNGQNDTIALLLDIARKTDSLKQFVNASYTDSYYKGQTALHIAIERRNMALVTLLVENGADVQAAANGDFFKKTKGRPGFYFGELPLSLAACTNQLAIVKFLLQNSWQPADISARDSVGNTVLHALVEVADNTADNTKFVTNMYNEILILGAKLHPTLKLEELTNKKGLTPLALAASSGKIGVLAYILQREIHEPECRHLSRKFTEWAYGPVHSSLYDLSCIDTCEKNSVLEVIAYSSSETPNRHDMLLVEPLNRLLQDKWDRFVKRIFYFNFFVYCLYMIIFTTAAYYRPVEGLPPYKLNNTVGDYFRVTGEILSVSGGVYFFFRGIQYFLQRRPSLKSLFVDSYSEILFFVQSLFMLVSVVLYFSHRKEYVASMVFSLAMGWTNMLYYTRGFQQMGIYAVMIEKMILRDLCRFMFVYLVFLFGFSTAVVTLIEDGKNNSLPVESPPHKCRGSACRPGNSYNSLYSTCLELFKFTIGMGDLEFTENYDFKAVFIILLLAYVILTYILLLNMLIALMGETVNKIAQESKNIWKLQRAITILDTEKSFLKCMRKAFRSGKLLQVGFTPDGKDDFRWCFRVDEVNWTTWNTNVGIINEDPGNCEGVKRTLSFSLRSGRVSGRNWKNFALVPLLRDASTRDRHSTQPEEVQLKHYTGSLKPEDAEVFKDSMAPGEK
Chain of TRPA1 (Mus musculus, UniProt Q8BLA8) (Q8BLA8 whole entry): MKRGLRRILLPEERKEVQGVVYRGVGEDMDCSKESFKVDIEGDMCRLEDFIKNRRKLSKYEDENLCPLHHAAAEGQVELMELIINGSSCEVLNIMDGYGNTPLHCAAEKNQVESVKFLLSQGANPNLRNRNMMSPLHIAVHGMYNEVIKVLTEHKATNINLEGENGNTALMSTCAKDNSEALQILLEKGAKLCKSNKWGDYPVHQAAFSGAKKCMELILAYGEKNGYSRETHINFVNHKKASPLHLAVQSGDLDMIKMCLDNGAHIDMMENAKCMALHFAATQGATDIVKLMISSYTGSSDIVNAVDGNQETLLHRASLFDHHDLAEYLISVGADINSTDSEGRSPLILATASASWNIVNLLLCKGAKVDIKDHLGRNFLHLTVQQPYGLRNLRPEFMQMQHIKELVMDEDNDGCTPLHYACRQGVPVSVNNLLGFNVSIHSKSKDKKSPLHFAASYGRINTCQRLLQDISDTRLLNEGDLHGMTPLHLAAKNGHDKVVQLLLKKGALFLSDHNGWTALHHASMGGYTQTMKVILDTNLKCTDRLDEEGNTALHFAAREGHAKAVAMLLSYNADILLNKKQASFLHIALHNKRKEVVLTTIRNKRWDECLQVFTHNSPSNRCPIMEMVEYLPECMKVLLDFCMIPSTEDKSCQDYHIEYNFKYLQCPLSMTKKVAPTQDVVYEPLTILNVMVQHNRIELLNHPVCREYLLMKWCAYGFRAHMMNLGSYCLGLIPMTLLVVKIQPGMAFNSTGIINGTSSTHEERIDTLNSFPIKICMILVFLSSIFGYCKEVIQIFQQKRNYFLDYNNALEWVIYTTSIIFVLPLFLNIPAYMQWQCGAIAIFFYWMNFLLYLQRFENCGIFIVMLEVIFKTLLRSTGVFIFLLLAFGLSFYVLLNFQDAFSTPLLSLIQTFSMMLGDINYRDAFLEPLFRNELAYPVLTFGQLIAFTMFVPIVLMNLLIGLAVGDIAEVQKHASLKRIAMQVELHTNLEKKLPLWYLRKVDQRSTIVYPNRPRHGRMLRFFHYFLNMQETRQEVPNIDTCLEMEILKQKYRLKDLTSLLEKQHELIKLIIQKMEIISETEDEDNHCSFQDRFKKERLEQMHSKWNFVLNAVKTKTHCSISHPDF

SMILES: CC/C=C\C/C=C\C/C=C\C/C=C\C/C=C\C/C=C\CCC(=O)O [DHA, docosahexaenoic acid, reference compound]
- Capsaicin-induced pain [1]: inhibited
- Effect on TRPA1 currents [2]: without affecting
- AITC-induced pain [3]: but not AITC-induced pain

SMILES: CC/C=C\C/C=C\C/C=C\C/C=C\C/C=C\CCCC(=O)O [EPA, eicosapentaenoic acid, reference compound]
- Capsaicin-induced pain [1]: inhibited
- Effect on TRPA1 currents [2]: without affecting
- AITC-induced pain [3]: but not AITC-induced pain

SMILES: CC/C=C\C[C@H](O)/C=C/C=C\C=C\C=C\[C@@H](O)[C@@H](O)C/C=C\CCC(=O)O [RvD1, Resolvin D1]
- IC50 [2]: 9 nM and 8.5 nM
- AITC-induced nocifensive behaviors [3]: selectively inhibited
- AITC-induced sEPSC frequency increase ([4]; 10 ng/ml): selectively inhibited
- Effect on TRPV1 currents ([5]; even at high concentrations): no effect
- IC50 [5, 14]: > 26.6 nM

SMILES: CC/C=C\C[C@H](O)[C@H](O)/C=C/C=C/C=C\C=C\[C@@H](O)C/C=C\CCC(=O)O [RvD2, Resolvin D2]
- LTP of C-fiber-evoked field potentials [6]: completely reversed
- Antinociceptive action in formalin test [7]: significant antinociceptive action
- Capsaicin-induced nocifensive behaviors [1]: significantly reduced
- Inhibition of TRPA1 current under intracellular GDPβS [2, 15]: completely blocked
- Effect on TRPA1 current after pertussis toxin pretreatment [2, 16]: could not alter
- IC50 [2]: 2 nM and 2.1 nM
- Motor function in the Rota-rod test [8]: Neither did this treatment affect
- AITC-induced nocifensive behaviors [3]: significantly reduced
- CFA-induced increase in sEPSC amplitude [9]: abolished
- CFA-induced increase in sEPSC frequency [9]: abolished
- Capsaicin-induced increase in sEPSC frequency ([10]; 0.1 and 1 ng/ml): does-dependently blocked
- Basal sEPSC amplitude [11]: altered neither
- Basal sEPSC frequency [11]: altered neither
- AITC-induced increase in sEPSC frequency ([4]; 0.1 and 1 ng/ml): does-dependently blocked
- CRG-induced heat hyperalgesia [12]: largely prevented
- CRG-induced mechanical allodynia [12]: largely prevented
- CRG-induced paw edema ([12]; data not shown): reduced
- Inhibition of TRPV1 current under intracellular GDPβS [5, 15]: completely blocked
- Effect on TRPV1 current after pertussis toxin pretreatment [5, 16]: could not alter
- TRPV1 IC50 expressed [5, 14]: 0.04 ng/mL
- IC50 [5, 14]: 0.1 ± 0.01 nM
- CFA-induced heat hyperalgesia [13]: effectively reduced
- Duration of reduction of CFA-induced heat hyperalgesia and mechanical allodynia [13]: > 3 h
- CFA-induced mechanical allodynia ([13]; data not shown): effectively reduced

SMILES: CC[C@@H](O)/C=C/C=C\C[C@@H](O)/C=C/C=C/C=C\[C@@H](O)CCCC(=O)O [RvE1, Resolvin E1]
- Capsaicin-induced nocifensive behaviors [1]: selectively inhibited
- Effect on TRPA1 currents [2]: did not inhibit
- Capsaicin-induced sEPSC frequency increase ([10]; 1 ng/ml): selectively inhibited
